The values below come from ChEMBL document CHEMBL3352065, “Greensporones: resorcylic acid lactones from an aquatic Halenospora sp” (J Nat Prod, 2014).

Activity calls are given as the source filed them. The calls are words filed in the database; no cut-off is given here.

In one assay the target is TAK1/TAB1 (Homo sapiens) (UniProt Q15750+O43318). Kind of assay: Inhibition of Tak1-TAB1 (unknown origin) assessed as enzyme activity by Kinase-Glo Plus luminescence kinase assay. It counts as protein-complex assay. In general terms: Kinase-Glo reads ATP consumption through a luciferase reaction.
Assay [1] concerns MDA-MB-435. Put plainly: Cytotoxicity against human MDA-MB-435 cells assessed as cell viability after 72 hrs. It counts as functional, cell-based. Conditions: MDA-MB-435, 72 h. An outline of the steps:
(§1)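 ATCC lines grown in RPMI 1640 with 10% FBS, penicillin and streptomycin at 37 °C, 5% CO2. Log-phase cells were trypsinized, washed twice, seeded at 5000/well and incubated overnight. Compound was added from DMSO at 20, 4, 0.8, 0.16 and 0.032 μM (0.5% DMSO final) for 72 h at 37 °C. Viable cells were read by commercial absorbance assay. IC50 is growth inhibition to 50% of DMSO control.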

In assay [2] the test system is HT-29. Kind of assay: Cytotoxicity against human HT-29 cells assessed as cell viability after 72 hrs. The conditions noted are these: HT-29, 72 h. It counts as functional, cell-based. The procedure, abridged: as §1
The subject of assay [3] is MDA-MB-435. Kind of assay: Cytotoxicity against human MDA-MB-435 cells assessed as cell viability at 1 nM after 72 hrs. The class given is functional. The conditions noted are these: MDA-MB-435, 72 h, read-out: Activity. An outline of the steps:
(§2)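 Vinblastine was the positive control, at 10 nM in HT-29 and 1 nM in MDA-MB-435 cells. Cells were seeded at 5000/well, incubated overnight, then exposed for 72 h at 37 °C in 5% CO2. Viability was read by absorbance assay of viable cells and expressed as % viable cells.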

The test system of assay [4] is HT-29. Put plainly: Cytotoxicity against human HT-29 cells assessed as cell viability at 10 nM after 72 hrs. It counts as functional. The conditions noted are these: HT-29, 72 h, read-out: Activity. The procedure, abridged:
as §2

The IC50 is the concentration that gives 50% inhibition. `COc1cc(O)cc2c1C(=O)O[C@@H](C)CCC(=O)CC/C=C/C(=O)C2`: the inhibition result on TAK1/TAB1 (Homo sapiens) is “inactive”. In addition, the figures for the IC50 with MDA-MB-435 [1] and in the assay on HT-29 [2] were 14.1 µM and more than 20 µM, respectively. Take `COc1cc(O)c(Cl)c2c1C(=O)O[C@@H](C)CC[C@@H](O)CC/C=C\C(=O)C2`: on TAK1/TAB1 (Homo sapiens), the inhibition result is “inactive”. Turning to `COc1cc(O)cc2c1C(=O)O[C@@H](C)CCCCC/C=C/C(=O)C2`, the inhibition result at TAK1/TAB1 (Homo sapiens) was “inactive”. The figures for the IC50 in the assay on MDA-MB-435 [1] and in the assay with HT-29 [2] were 2.9 µM and 7.5 µM, respectively. As to `COc1cc(O)c(Cl)c2c1C(=O)O[C@@H](C)CCC(=O)CCCCC(=O)C2`, the inhibition entry on TAK1/TAB1 (Homo sapiens) was “inactive”.

In the case of `COc1cc(O)c(Cl)c2c1C(=O)O[C@@H](C)CC[C@@H](O)CCCCC(=O)C2`, the inhibition result at TAK1/TAB1 (Homo sapiens) is “inactive”. `C[C@H]1CCCCC/C=C/C(=O)Cc2cc(O)cc(O)c2C(=O)O1`: the inhibition entry on TAK1/TAB1 (Homo sapiens) was “inactive”. Also, the half-inhibitory concentration (IC50) in the assay with MDA-MB-435 [1] came out at 14.5 µM; in the assay on HT-29 [2], 13.8 µM. On to `COc1cc(O)cc2c1C(=O)O[C@@H](C)CC[C@H]1CC[C@@H](CC(=O)C2)O1`, for which, on TAK1/TAB1 (Homo sapiens), the inhibition result was “inactive”.

With `COc1cc(O)cc2c1C(=O)O[C@@H](C)CC[C@@H](O)CC/C=C/C(=O)C2`, on TAK1/TAB1 (Homo sapiens), the inhibition result was “inactive”. For the same molecule, the values for the IC50 in the assay with MDA-MB-435 [1] and in the assay with HT-29 [2] were 11.2 µM and 25.4 µM, respectively. Regarding `COc1cc(O)cc2c1C(=O)O[C@@H](C)CC[C@H]1CC[C@H](CC(=O)C2)O1`, on TAK1/TAB1 (Homo sapiens), the inhibition entry was “inactive”. Consider `COc1cc(O)c(Cl)c2c1C(=O)O[C@@H](C)CCC(=O)CC/C=C/C(=O)C2`, for which, at TAK1/TAB1 (Homo sapiens), the inhibition result is “inactive”. Besides, the results for the IC50 in the assay with MDA-MB-435 [1] and in the assay with HT-29 [2] were 14.1 µM and more than 20 µM, respectively. For `CC[C@]1(O)C[C@@H]2CN(CCc3c([nH]c4ccccc34)[C@@](C(=O)OC)(c3cc4c(cc3OC)N(C)[C@H]3[C@@](O)(C(=O)OC)[C@H](OC(C)=O)[C@]5(CC)C=CCN6CC[C@]43[C@@H]65)C2)C1` [VINBLASTINE], the viability at 0.001 µM in the assay with MDA-MB-435 [3] is 21%. For the same molecule, the viability at 0.01 µM in the assay with HT-29 [4] worked out at 44%.

In the case of `COc1cc(O)c(Cl)c2c1C(=O)O[C@@H](C)CCC(=O)CC/C=C\C(=O)C2`, at TAK1/TAB1 (Homo sapiens), the inhibition entry is “inactive”. Take `COc1cc(O)cc2c1C(=O)O[C@@H](C)CCCCCCCC(=O)C2`: at TAK1/TAB1 (Homo sapiens), the inhibition result was “inactive”.
